In brackets after ≈: the same amount, converted by molar mass.
Legend:
[1] = target: Muscle, skeletal receptor tyrosine-protein kinase (Homo sapiens) (UniProt O15146); experiment: Inhibition of MUSK assessed as residual activity at 1 uM after 80 mins by microplate scintillation counting
[2] = target: Platelet-derived growth factor receptor alpha (Homo sapiens) (UniProt P16234); experiment: Inhibition of PDGFRalpha assessed as residual activity at 1 uM after 80 mins by microplate scintillation counting
[3] = target: RAF proto-oncogene serine/threonine-protein kinase (Homo sapiens) (UniProt P04049); experiment: Inhibition of RAF1 assessed as residual activity at 1 uM after 80 mins by microplate scintillation counting
Method in brief: (§1)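 Kinase profiling was outsourced to a contract laboratory as a panel of 30 protein kinases. Each compound was tested at two concentrations, and residual kinase activity was recorded.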

[4] = target: Proto-oncogene tyrosine-protein kinase receptor Ret (Homo sapiens) (UniProt P07949); experiment: Inhibition of RET assessed as residual activity at 10 uM after 80 mins by microplate scintillation counting; method in brief: as §1
[5] = target: Proto-oncogene tyrosine-protein kinase Src (Homo sapiens) (UniProt P12931); experiment: Inhibition of SRC assessed as residual activity at 10 uM after 80 mins by microplate scintillation counting; method in brief: as §1
[6] = target: Proto-oncogene tyrosine-protein kinase Src (Homo sapiens) (UniProt P12931); experiment: Inhibition of SRC assessed as residual activity at 1 uM after 80 mins by microplate scintillation counting; method in brief: as §1
[7] = target: Vascular endothelial growth factor receptor 2 (Homo sapiens) (UniProt P35968); experiment: Inhibition of VEGFR2 assessed as residual activity at 10 uM after 80 mins by microplate scintillation counting; method in brief: as §1
[8] = target: Aurora kinase A (Homo sapiens) (UniProt O14965); experiment: Inhibition of Aurora A assessed as residual activity at 1 uM after 80 mins by microplate scintillation counting
[9] = target: Aurora kinase B (Homo sapiens) (UniProt Q96GD4); experiment: Inhibition of Aurora B assessed as residual activity at 1 uM after 80 mins by microplate scintillation counting
[10] = target: Aurora kinase C (Homo sapiens) (UniProt Q9UQB9); experiment: Inhibition of Aurora C assessed as residual activity at 10 uM after 80 mins by microplate scintillation counting
[11] = target: Aurora kinase C (Homo sapiens) (UniProt Q9UQB9); experiment: Inhibition of Aurora C assessed as residual activity at 1 uM after 80 mins by microplate scintillation counting
[12] = target: Serine/threonine-protein kinase B-raf (Homo sapiens) (UniProt P15056); experiment: Inhibition of B-Raf assessed as residual activity at 1 uM after 80 mins by microplate scintillation counting
[13] = target: Cyclin-dependent kinase 1/cyclin B1 (Homo sapiens) (UniProt P06493+P14635); experiment: Inhibition of CDK1/Cyclin B1 assessed as residual activity at 1 uM after 80 mins by microplate scintillation counting; type: protein-complex assay
[14] = target: T1, Cyclin-dependent kinase 2/cyclin A (Homo sapiens) (UniProt P24941+P20248+P78396); experiment: Inhibition of CDK2/Cyclin A assessed as residual activity at 10 uM after 80 mins by microplate scintillation counting; type: protein-complex assay
[15] = target: T1, Cyclin-dependent kinase 2/cyclin A (Homo sapiens); experiment: Inhibition of CDK2/Cyclin A assessed as residual activity at 1 uM after 80 mins by microplate scintillation counting; type: protein-complex assay
[16] = target: Serine/threonine-protein kinase Chk1 (Homo sapiens) (UniProt O14757); experiment: Inhibition of CHK1 assessed as residual activity at 1 uM after 80 mins by microplate scintillation counting
[17] = target: Epidermal growth factor receptor (Homo sapiens) (UniProt P00533); experiment: Inhibition of EGFR assessed as residual activity at 1 uM after 80 mins by microplate scintillation counting
[18] = target: Receptor tyrosine-protein kinase erbB-2 (Homo sapiens) (UniProt P04626); experiment: Inhibition of ERBB2 assessed as residual activity at 10 uM after 80 mins by microplate scintillation counting
[19] = target: Tyrosine-protein kinase Fgr (Homo sapiens) (UniProt P09769); experiment: Inhibition of FGR assessed as residual activity at 1 uM after 80 mins by microplate scintillation counting
[20] = target: T2, Glycogen synthase kinase-3 beta (Homo sapiens, UniProt P49841); experiment: Inhibition of GSK3-beta assessed as residual activity at 1 uM after 80 mins by microplate scintillation counting
[21] = target: Insulin-like growth factor 1 receptor (Homo sapiens) (UniProt P08069); experiment: Inhibition of IGF1R assessed as residual activity at 1 uM after 80 mins by microplate scintillation counting
[22] = target: Tyrosine-protein kinase JAK2 (Homo sapiens) (UniProt O60674); experiment: Inhibition of JAK2 assessed as residual activity at 10 uM after 80 mins by microplate scintillation counting
[23] = Solubility in water by spectrophotometry; type: physicochemical
[24] = Antiproliferative activity against human LXFL 529L cells after 3 days by sulforhodamine B assay; type: functional, cell-based; settings: Homo sapiens, LXFL 529L, 72 h
Method in brief: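 Cells kept at 37 °C in humidified 5% CO2 in RPMI 1640 with 10% heat-inactivated FBS, penicillin (100 units/mL) and streptomycin, and checked for mycoplasma. Seeded, grown 24 h, then exposed to drug for 3 days in serum-containing medium. Fixed with 50% TCA solution for 1 h at 4 °C, stained with 0.4% SRB, dye eluted in 10 mM Tris pH 10.5, read at 570 nm. Growth expressed as % T/C; IC50 derived.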

[25] = target: T2, Glycogen synthase kinase-3 beta; experiment: Inhibition of GSK3-beta assessed as inhibition of [33Pi] incorporation after 80 mins by microplate scintillation counting
[26] = target: Tyrosine-protein kinase ABL1 (Homo sapiens) (UniProt P00519); experiment: Inhibition of ABL1 assessed as residual activity at 1 uM after 80 mins by microplate scintillation counting

Aurora kinase C (Homo sapiens), sequence (Q9UQB9 whole entry): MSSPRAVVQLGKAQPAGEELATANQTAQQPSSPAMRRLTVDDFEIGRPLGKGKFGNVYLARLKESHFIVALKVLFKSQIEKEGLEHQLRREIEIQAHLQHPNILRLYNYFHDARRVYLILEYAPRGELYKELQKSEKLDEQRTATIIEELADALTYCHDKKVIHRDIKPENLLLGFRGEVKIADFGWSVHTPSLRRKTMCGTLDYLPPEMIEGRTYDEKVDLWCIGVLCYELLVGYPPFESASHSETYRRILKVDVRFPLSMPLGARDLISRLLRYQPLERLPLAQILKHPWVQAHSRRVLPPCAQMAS
Proto-oncogene tyrosine-protein kinase Src (Homo sapiens), sequence (P12931 2-536 limits assumed): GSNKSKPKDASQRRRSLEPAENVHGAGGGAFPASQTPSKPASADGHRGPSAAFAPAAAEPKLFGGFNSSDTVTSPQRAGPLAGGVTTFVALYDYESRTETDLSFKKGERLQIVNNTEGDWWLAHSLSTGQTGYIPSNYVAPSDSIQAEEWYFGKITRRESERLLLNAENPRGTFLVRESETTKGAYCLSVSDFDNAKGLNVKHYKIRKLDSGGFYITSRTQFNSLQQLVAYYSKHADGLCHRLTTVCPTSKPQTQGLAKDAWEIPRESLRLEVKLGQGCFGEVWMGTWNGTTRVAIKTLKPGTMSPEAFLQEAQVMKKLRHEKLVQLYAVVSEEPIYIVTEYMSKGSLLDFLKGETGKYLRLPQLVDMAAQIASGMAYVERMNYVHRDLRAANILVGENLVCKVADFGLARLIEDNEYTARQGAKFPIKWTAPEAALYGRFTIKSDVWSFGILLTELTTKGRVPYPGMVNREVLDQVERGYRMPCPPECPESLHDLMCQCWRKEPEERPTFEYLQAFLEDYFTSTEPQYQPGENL
RAF proto-oncogene serine/threonine-protein kinase (Homo sapiens), sequence (P04049 whole entry): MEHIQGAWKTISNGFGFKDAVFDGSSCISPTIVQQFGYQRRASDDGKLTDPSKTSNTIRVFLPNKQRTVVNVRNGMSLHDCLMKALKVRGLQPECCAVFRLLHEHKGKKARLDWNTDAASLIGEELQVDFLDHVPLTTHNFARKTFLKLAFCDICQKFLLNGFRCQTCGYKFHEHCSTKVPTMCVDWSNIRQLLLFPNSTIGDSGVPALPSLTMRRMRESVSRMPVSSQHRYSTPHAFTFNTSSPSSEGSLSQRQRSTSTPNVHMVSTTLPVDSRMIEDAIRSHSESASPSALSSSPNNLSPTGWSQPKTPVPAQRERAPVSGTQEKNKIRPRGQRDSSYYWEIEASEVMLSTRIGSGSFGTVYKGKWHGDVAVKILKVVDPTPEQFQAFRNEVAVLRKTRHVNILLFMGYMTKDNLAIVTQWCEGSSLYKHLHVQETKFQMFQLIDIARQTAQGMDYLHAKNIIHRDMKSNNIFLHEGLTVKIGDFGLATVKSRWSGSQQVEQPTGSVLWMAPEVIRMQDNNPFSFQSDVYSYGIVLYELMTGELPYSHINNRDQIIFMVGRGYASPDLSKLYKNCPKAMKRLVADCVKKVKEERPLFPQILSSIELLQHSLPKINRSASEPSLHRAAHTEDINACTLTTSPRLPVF
Insulin-like growth factor 1 receptor (Homo sapiens), sequence (P08069 31-736 limits assumed): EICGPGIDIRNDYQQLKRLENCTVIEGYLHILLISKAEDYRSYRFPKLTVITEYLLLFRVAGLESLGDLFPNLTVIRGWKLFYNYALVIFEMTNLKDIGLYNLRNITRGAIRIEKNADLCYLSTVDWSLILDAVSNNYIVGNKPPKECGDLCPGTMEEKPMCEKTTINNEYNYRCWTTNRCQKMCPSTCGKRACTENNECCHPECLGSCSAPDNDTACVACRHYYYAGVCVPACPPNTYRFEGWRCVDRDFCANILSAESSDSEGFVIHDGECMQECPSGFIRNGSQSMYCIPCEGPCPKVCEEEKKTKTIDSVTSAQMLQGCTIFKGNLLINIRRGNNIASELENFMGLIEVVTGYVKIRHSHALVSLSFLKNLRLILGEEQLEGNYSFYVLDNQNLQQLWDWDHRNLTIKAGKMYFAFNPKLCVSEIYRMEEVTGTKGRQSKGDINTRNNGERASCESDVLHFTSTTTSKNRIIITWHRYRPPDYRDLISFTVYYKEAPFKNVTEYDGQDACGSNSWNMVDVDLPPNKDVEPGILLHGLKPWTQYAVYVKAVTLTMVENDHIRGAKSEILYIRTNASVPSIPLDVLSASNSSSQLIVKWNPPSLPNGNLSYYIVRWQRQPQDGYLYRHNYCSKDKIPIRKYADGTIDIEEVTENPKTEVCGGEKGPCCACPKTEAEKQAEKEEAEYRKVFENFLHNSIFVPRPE
Insulin-like growth factor 1 receptor (Homo sapiens), sequence (P08069 741-1367 limits assumed): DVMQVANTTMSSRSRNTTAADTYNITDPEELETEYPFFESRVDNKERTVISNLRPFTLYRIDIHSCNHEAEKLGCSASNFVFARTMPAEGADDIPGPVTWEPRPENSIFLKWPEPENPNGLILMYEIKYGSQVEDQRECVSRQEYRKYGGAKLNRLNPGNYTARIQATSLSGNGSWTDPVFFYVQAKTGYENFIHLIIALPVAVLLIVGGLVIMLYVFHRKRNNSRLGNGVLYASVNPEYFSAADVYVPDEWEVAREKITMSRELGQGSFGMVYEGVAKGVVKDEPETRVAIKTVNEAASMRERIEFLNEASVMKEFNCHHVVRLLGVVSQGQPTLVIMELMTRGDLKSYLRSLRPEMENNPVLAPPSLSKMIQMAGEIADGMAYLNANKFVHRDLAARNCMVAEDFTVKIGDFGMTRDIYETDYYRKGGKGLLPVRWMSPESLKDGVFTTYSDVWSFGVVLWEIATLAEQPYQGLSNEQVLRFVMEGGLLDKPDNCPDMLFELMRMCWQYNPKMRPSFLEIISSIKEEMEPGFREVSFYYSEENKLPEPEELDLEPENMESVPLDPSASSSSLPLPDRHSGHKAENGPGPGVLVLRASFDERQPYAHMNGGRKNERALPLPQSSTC
Tyrosine-protein kinase JAK2 (Homo sapiens), sequence (O60674 whole entry): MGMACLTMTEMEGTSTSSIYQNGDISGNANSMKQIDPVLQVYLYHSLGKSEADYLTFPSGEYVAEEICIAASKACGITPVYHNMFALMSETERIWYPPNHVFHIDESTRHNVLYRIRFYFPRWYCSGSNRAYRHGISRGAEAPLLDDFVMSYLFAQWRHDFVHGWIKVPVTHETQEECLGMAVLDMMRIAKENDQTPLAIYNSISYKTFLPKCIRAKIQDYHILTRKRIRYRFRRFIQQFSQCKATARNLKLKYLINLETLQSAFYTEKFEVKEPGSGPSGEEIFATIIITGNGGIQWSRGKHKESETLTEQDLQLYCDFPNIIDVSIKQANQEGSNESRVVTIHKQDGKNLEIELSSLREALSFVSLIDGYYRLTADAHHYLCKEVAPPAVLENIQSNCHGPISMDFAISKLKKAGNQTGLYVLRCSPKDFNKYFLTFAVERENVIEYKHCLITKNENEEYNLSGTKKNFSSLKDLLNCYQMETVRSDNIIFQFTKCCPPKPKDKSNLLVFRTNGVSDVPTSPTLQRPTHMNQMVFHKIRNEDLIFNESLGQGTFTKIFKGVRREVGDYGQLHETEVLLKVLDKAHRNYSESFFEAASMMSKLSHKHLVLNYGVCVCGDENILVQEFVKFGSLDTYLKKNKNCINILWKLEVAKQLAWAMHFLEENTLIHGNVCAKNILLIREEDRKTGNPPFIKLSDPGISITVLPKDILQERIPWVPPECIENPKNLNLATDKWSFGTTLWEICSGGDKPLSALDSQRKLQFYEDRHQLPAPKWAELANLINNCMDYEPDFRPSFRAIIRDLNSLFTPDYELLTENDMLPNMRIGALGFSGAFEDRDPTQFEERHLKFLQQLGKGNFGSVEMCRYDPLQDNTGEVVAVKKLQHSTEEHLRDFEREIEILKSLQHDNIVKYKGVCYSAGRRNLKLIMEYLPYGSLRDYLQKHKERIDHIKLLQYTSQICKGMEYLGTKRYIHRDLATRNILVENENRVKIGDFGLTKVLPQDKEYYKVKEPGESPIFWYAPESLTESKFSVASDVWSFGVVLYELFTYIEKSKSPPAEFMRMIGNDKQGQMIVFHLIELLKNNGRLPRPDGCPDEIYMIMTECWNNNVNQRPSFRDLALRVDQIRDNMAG
Platelet-derived growth factor receptor alpha (Homo sapiens), sequence (P16234 whole entry): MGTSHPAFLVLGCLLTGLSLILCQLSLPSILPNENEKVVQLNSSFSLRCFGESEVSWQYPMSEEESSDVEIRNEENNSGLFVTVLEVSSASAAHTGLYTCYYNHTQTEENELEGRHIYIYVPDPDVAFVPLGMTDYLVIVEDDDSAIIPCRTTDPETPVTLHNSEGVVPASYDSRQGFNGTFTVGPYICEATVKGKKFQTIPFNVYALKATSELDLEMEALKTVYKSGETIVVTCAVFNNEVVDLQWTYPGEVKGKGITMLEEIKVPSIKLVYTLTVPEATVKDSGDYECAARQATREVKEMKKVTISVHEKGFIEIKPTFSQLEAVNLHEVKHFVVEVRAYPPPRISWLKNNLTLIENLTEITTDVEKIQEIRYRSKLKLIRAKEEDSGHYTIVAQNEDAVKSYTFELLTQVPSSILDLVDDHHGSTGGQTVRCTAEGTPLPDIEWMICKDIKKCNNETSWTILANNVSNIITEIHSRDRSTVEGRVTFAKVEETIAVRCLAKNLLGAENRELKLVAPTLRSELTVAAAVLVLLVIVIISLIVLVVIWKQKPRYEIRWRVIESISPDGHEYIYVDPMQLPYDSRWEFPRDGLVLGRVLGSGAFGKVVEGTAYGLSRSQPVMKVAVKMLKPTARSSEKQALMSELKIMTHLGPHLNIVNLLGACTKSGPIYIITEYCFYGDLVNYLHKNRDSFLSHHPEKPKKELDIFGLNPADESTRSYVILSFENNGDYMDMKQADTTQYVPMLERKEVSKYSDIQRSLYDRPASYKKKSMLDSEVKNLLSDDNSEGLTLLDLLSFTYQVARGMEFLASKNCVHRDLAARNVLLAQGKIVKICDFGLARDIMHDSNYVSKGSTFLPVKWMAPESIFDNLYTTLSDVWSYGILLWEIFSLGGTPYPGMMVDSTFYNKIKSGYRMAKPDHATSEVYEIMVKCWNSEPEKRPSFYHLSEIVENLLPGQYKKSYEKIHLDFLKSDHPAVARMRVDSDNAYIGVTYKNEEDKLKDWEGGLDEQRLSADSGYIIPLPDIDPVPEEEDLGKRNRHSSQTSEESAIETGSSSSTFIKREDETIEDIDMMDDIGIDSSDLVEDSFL

Activity [1]: 81% | Activity [2]: 94% | Activity [3]: 94% | Activity [4]: 58% | Activity [5]: 271% | Activity [6]: 132% | Activity [7]: 65% | Activity [8]: 86% | Activity [9]: 98% | Activity [10]: 92% | Activity [11]: 83% | Activity [12]: 103% | Activity [13]: 79% | Activity [14]: 20% | Activity [15]: 60% | Activity [16]: 106% | Activity [17]: 99% | Activity [18]: 40% | Activity [19]: 99% | Activity [20]: 27% | Activity [21]: 102% | Activity [22]: 48% | solubility [23]: 520 µg/mL (≈ 1080 µM) | IC50 [25]: 100 nM | Activity [26]: 88%
Compound: CN1CCN(c2ccc(NC(=O)c3ccc4c(c3)/C(=C3/Nc5ccccc5C3=O)C(=O)N4)cc2)CC1
IC50 [24]: 540 nM

Source: ChEMBL document CHEMBL1165969, “Synthesis and cytotoxicity of novel indirubin-5-carboxamides” (Bioorg Med Chem, 2010)
